p97 ATPase inh: inhibitors of human p97 ATPase, primary screen, biochemical; Transitional endoplasmic reticulum ATPase (Homo sapiens), P55072; recombinant p97 ATPase, Kinase-Glo ATP luminescence, 3 h; inhibition, % at 8 µM; 220,000 tested, 0.42% active; in the data active = inhibition above about 15%;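 also: 0% = DMSO vehicle and 100% = wells lacking enzyme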
Target sequence (P55072 whole entry, looked up): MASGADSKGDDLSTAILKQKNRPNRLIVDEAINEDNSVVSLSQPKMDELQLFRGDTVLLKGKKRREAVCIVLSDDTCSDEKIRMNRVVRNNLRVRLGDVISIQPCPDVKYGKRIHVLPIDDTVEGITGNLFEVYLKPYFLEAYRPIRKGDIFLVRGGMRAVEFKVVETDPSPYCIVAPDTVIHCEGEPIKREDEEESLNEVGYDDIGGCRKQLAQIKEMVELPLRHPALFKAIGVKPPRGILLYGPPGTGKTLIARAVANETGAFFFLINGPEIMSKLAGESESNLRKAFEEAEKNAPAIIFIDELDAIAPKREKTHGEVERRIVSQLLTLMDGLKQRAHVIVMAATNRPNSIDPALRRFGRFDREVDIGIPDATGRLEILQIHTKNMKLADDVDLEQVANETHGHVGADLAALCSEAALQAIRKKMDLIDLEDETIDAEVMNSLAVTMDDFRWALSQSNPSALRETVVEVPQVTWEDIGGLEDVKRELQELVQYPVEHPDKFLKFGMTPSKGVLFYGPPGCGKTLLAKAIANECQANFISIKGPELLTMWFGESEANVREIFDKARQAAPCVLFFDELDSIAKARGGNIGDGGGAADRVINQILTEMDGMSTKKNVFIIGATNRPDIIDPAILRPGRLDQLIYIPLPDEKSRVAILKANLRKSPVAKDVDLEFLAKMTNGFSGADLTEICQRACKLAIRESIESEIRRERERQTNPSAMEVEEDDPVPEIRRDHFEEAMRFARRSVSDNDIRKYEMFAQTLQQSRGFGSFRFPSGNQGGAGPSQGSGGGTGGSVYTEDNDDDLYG
HCV NS3 hel inh: inhibitors of HCV NS3 helicase, primary screen, biochemical, Cy5 molecular beacon fluorescence | Hepatitis C virus NS3 helicase | NS3 helicase DNA unwinding | inhibition, % at 10.9 µM | 290,000 tested, 0.56% active;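 active = inhibition above the mean of all tested compounds plus 3 SD, set per campaign, cut at about 35% in these data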;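 also: 0% = DMSO wells and 100% = thioflavine S control wells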
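System: HCV NS3 helicase fragment; control set: DMSO and thioflavine S; technique: Cy5 fluorescence at 0 and 60 min, beacon hairpin quenching; reagent: beacon DNA duplex substrate plus ATP; replicates: singlicate; schedule: 1 h reaction at 25 °C, ATP-initiated; medium: MOPS buffer pH 6.5 with MgCl2, DTT, Tween20, BSA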
CHOP inh: inhibitors of CHOP promoter induction, primary screen, cell-based, unfolded protein response, luciferase reporter; 220,000 tested, 3.8% active; CHO-K1 CHOP-promoter luciferase, tunicamycin-induced, 15-18 h; inhibition, % at 10 µM;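 active = compounds that reduced the stress-induced luciferase reporter signal by more than about 70% of percent inhibition, limit read from the data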;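 also: 0% = tunicamycin plus vehicle and 100% = wells without tunicamycin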
PfM18AAP inh: PfM18AAP inhibitors, malaria aminopeptidase, primary screen, biochemical, QFRET, recombinant enzyme | H-Glu-NHMec fluorogenic cleavage | inhibition, % at 7.35 µM | 290,000 tested, 1.2% active | AID 1822, 2009;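 active = inhibition above the campaign mean inhibition over all tested compounds plus 3 SD, cut at about 28% in these data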;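 also: 0% = plate median of test compound wells and 100% = 2 mM ZnCl2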
UPR XBP1 act: activators of adaptive XBP1 UPR arm, primary screen, cell-based, CHO-XBP1 luciferase reporter, luminescence, uHTS; IRE1-XBP1 UPR activation; percent of tunicamycin response, DMSO as zero; activation, % at 20 µM; 330,000 tested, 0.33% active; AID 463104, 2010;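 active = versus positive control, 20 µM dose yields 30% or more activation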;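 also: 100% = tunicamycin at 10 µg/mL and 0% = DMSO only wells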
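Material: CHO-XBP1 cells stably carrying IRE1-XBP1-driven luciferase reporter | Medium: F12 with 10% serum | Compound dosing: 20 µM single concentration, DMSO 1% | Incubation: Overnight seeding at 37 °C, 6 h compound treatment at 37 °C | Detection: Steady-Glo luminescence read | Read-out basis: % activation of reporter signal versus tunicamycin and DMSO controls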
CHOP UPR activ: activators of apoptotic CHOP UPR arm, primary screen, cell-based, CHO-CHOP luciferase reporter, luminescence, uHTS. activation, % at 10 µM. UPR activation; percent of tunicamycin response over DMSO baseline. 330,000 tested, 0.34% active. AID 449763, 2010;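 active = at 10 µM dose, activation of 40% or more, normalized to positive control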;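 also: 100% = tunicamycin at 10 µg/mL and 0% = DMSO alone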
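Test system: CHO-CHOP cells, stable luciferase reporter of PERK-eIF2a-CHOP signalling | Quantity: 500 CHO-CHOP cells per well | Buffer or medium: F12 plus 10% serum | Compound dosing: 10 µM single point, 0.5% DMSO | Schedule: 6 h compound treatment, 37 °C | Signal: Luciferase luminescence | Control set: Tunicamycin high control, DMSO low control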
UPR XBP1 confirm: IRE1-XBP1 UPR arm activators, confirmation, cell-based, CHO-XBP1 luciferase reporter, luminescence, single concentration. shares compounds with UPR XBP1 act. activation, % at 20 µM. 1,000 tested, 63% active. AID 485299, 2010;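 active = reporter signal at least 30% of the positive control's activation in two or more of four replicate wells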;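 also: plate controls were DMSO negative control for no effect and tunicamycin 10 µg/mL positive control for full effect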
* hit, by the source's call; . = no result shown. This is a sample that favours compounds with a hit; in the whole collection about 4.5% have one here.

SMILES	p97 ATPase inh	HCV NS3 hel inh	CHOP inh	PfM18AAP inh	UPR XBP1 act	CHOP UPR activ	UPR XBP1 confirm
CCOc1ccc(Cn2c3ccc(OC)cc3c3nc4ccccc4nc32)cc1OC	5.2	1.0	88.2*	-2.1	117.9*	1.8	106.4*
COc1cccc(/C=N/NC(=S)Nc2cccnc2)c1	2.1	5.8	-31.3	18.2	-1.5	1.9	.
Cc1ccc(O)c(NC(=S)NC(=O)Cc2ccc(Cl)cc2)c1	.	8.9	.	5.0	52.1*	-0.7	85.7*
COc1ccc(NC(=O)Nc2ccccc2OC)cc1	-4.9	2.6	37.3	-1.5	1.7	3.8	.
COc1ccccc1NC(=O)C(C)OC(=O)C1CCN(S(=O)(=O)c2ccc(C)c(C)c2)CC1 (centres undefined)	.	.	.	.	-0.1	0.9	.
N#Cc1ccccc1NC(=O)CSc1n[nH]c(=O)n1C1CC1	.	.	.	.	-0.7	-0.6	.
CC(=O)O[C@@]1(C)C[C@@H](O)[C@]2(O)C=CO[C@@H](O[C@@H]3O[C@H](CO)[C@@H](O)[C@H](O)[C@H]3O)[C@@H]21	.	.	.	.	1.0	-1.3	.
O=C(Nc1cccc(Cl)c1)c1nc[nH]c1C(=O)NCCCCNC(=O)c1[nH]cnc1C(=O)Nc1cccc(Cl)c1	.	.	.	.	60.2*	8.0	19.3
Cc1ccc(O)c(NC(=O)CSc2n[nH]c(-c3ccccc3)n2)c1	.	-4.1	.	2.5	-1.4	0.1	.
O=C(Nc1ccc(S(=O)(=O)Nc2nccs2)cc1)c1ccccc1OC(F)F	.	.	.	.	-4.3	1.0	.
COc1cnc(-c2ccccn2)nc1Oc1ccc(Cl)c2ccccc12	-1.8	-8.6	80.7*	2.8	30.8*	28.0	24.2
